From ChEMBL document CHEMBL3997772, “Tyrosyl-DNA Phosphodiesterase 1 Inhibitors: Usnic Acid Enamines Enhance the Cytotoxic Effect of Camptothecin” (J Nat Prod, 2016)

Tests used:
[1] = biological target: T1, Tyrosyl-DNA phosphodiesterase 1 (Homo sapiens, UniProt Q9NUW8); test: Inhibition of recombinant TDP1 (unknown origin) using 5'-(5,6 FAM-aac gtc agg gtc ttc c-BHQ1)-3' as substrate measured at 1 min interval by fluorimetric method
Procedure, shortened: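 Recombinant TDP1 1.3 nM with 50 nM FAM/BHQ1 biosensor in 50 mM Tris-HCl pH 8.0, 50 mM NaCl, 7 mM β-mercaptoethanol, 26 °C. Fluorescence read each minute (Ex485/Em520). Slope over 0–7 min linear phase compared with DMSO control; IC50 from 11-point concentration-response curve.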

[2] = Cytotoxicity against human MCF7 cells over expressing TDP1 assessed as reduction in viable cells after 72 hrs by MTT assay; assay type: cell-based; settings: MCF7 cells overexpressing TDP1
Procedure, shortened: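 MCF-7 cells (~2000/well) grown 24 h at 37 °C in IMDM, 5% CO2, then exposed to 0.1–100 μM compound for 72 h. Viable cells by MTT test; CC50 = concentration reducing cell number 50% vs untreated controls; average of three independent experiments.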

[3] = biological target: T1, Tyrosyl-DNA phosphodiesterase 1; test: Inhibition of TDP1 in human MCF7 cells assessed as potentiation of camptothecin-induced cytotoxicity by measuring fold reduction in camptothecin CC50 at 0.5 uM after 72 hrs by MTT assay relative to camptothecin alone; assay type: cell-based
Procedure, shortened: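 MCF-7 cells (~2000/well), pre-grown 24 h at 37 °C in IMDM, 5% CO2, treated with graded camptothecin plus 0.5 μM enamine for 72 h. Viability by MTT; camptothecin CC50 taken as 50% reduction in cell number vs untreated controls, compared with and without enamine.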

[4] = Cytotoxicity against human A549 cells assessed as reduction in viable cells after 72 hrs by MTT assay; assay type: cell-based
Procedure, shortened: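 A-549 cells treated with compounds; after 72 h, viable cells measured by MTT colorimetric test. CC50 = concentration reducing cell number by 50% versus untreated controls.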

[5] = biological target: T1, Tyrosyl-DNA phosphodiesterase 1; test: Inhibition of TDP1 in human A549 cells assessed as potentiation of camptothecin-induced cytotoxicity by measuring fold reduction in camptothecin CC50 at 0.5 uM after 72 hrs by MTT assay relative to camptothecin alone; assay type: cell-based
Procedure, shortened: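 A-549 cells treated with graded camptothecin plus 0.5 μM enamine; viability by MTT after 72 h. Camptothecin CC50 compared with and without enamine.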

[6] = biological target: T1, Tyrosyl-DNA phosphodiesterase 1; test: Inhibition of recombinant TDP1 (unknown origin) assessed as reduction in BHQ1 excision from 3'-end of [32P]-labeled oligonucleotide substrate after 20 mins by polyacrilamide gel electrophoresis

T1 sequence (Q9NUW8 whole entry): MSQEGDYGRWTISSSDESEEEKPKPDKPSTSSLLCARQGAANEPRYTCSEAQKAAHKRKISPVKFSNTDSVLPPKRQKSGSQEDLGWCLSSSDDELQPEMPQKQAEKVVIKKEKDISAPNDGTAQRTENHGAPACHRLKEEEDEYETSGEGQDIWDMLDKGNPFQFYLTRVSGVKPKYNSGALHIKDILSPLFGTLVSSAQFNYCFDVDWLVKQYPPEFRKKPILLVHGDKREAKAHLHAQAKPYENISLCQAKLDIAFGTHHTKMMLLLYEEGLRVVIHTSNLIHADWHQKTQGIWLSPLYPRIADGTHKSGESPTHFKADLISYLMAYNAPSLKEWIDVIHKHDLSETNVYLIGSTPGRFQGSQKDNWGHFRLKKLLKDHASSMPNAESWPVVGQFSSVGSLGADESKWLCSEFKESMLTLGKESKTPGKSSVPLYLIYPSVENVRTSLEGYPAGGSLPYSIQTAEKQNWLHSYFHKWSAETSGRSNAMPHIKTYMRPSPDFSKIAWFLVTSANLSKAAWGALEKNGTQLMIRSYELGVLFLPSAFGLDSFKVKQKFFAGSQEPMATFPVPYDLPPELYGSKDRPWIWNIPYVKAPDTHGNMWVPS

SMILES | IC50 [1] [nM] | IC50 [6] [µM] | CC50 at 72 h [2] [µM] | fold change (FC) [3] | CC50 at 72 h [4] [µM] | fold change (FC) [5]
CC(=O)C1=C(O)C=C2Oc3c(C(C)=O)c(O)c(C)c(O)c3[C@@]2(C)C1=O [(+)-USNIC ACID] | > 100000 | – | 52.3 | – | – | –
CC(=O)c1c(O)c(C)c(O)c2c1OC1=CC(=O)/C(=C(/C)Nc3ccc(Cl)cc3)C(=O)[C@]12C | 1620 | – | 16 | 0.35 | – | –
CC(=O)C1=C(O)C=C2Oc3c(C(C)=O)c(O)c(C)c(O)c3[C@]2(C)C1=O [(-)-USNIC ACID] | > 100000 | – | – | – | – | –
CC(=O)c1c(O)c(C)c(O)c2c1OC1=CC(=O)/C(=C(/C)NCCN(C)C)C(=O)C12C (stereo not given) | > 100000 | – | 33 | – | – | –
CC(=O)c1c(O)c(C)c(O)c2c1OC1=CC(=O)/C(=C(/C)NCCCN3CCOCC3)C(=O)C12C (stereo not given) | > 100000 | – | 24 | – | – | –
CC(=O)c1c(O)c(C)c(O)c2c1OC1=CC(=O)/C(=C(/C)Nc3ccc(Cl)cc3)C(=O)[C@@]12C | 1810 | – | > 50 | 0.51 | – | –
CC(=O)c1c(O)c(C)c(O)c2c1OC1=CC(=O)/C(=C(/C)Nc3ccccc3)C(=O)[C@]12C | 1920 | – | 39 | 1 | – | –

The next molecules have a lower IC50 [1] than those just listed; values first:

IC50 [1] [nM] | IC50 [6] [µM] | SMILES | CC50 at 72 h [2] [µM] | fold change (FC) [3] | CC50 at 72 h [4] [µM] | fold change (FC) [5]
1540 | – | CC(=O)c1c(O)c(C)c(O)c2c1OC1=CC(=O)/C(=C(/C)Nc3ccc(F)cc3)C(=O)[C@@]12C | 22.2 | 2.1 | – | –
1530 | – | CC(=O)c1c(O)c(C)c(O)c2c1OC1=CC(=O)/C(=C(/C)Nc3ccccc3)C(=O)[C@@]12C | > 50 | 1.2 | – | –
1390 | – | CC(=O)c1c(O)c(C)c(O)c2c1OC1=CC(=O)/C(=C(/C)Nc3cccc(F)c3)C(=O)C12C (stereo not given) | 35 | 12.8 | > 100 | 1.6
940 | – | CC(=O)c1c(O)c(C)c(O)c2c1OC1=CC(=O)/C(=C(/C)Nc3ccc(F)cc3)C(=O)[C@]12C | > 50 | 1.6 | – | –
790 | – | CC(=O)c1c(O)c(C)c(O)c2c1OC1=CC(=O)/C(=C(/C)NCCc3ccc(O)cc3)C(=O)[C@@]12C | 21.5 | 12.8 | 70 | 1.3
750 | – | CC(=O)c1c(O)c(C)c(O)c2c1OC1=CC(=O)/C(=C(/C)Nc3cccc(Br)c3)C(=O)C12C (stereo not given) | 18.1 | 12.5 | > 100 | 1.2
570 | – | CC(=O)c1c(O)c(C)c(O)c2c1OC1=CC(=O)/C(=C(/C)Nc3ccc(Br)cc3)C(=O)[C@]12C | 10.6 | 0.92 | – | –
260 | 4.6 | CC(=O)c1c(O)c(C)c(O)c2c1OC1=CC(=O)/C(=C(/C)Nc3ccc(Br)cc3)C(=O)[C@@]12C | 39.3 | 1.5 | – | –
190 | – | CC(=O)c1c(O)c(C)c(O)c2c1OC1=CC(=O)/C(=C(/C)NCCc3cc(C(C)(C)C)c(O)c(C(C)(C)C)c3)C(=O)C12C (stereo not given) | > 50 | 1.7 | – | –
160 | – | CC(=O)c1c(O)c(C)c(O)c2c1OC1=CC(=O)/C(=C(/C)NCCCc3cc(C(C)(C)C)c(O)c(C(C)(C)C)c3)C(=O)C12C (stereo not given) | > 50 | 10.5 | > 100 | 3.5
